Results reported in ChEMBL document CHEMBL1143573, “Synthesis and structure-activity relationships of a new model of arylpiperazines. 8. Computational simulation of ligand-receptor interaction of 5-HT(1A)R agonists with selectivity over alpha1-adrenoceptors” (J Med Chem, 2005).

Columns and labels:
[1] = molecular target: T1, Adrenergic receptor alpha-1 (Rattus norvegicus, UniProt P15823+P23944+P43140); experiment: In vitro inhibition of [3H]prazosin binding to Alpha-1 adrenergic receptor in rat cerebral cortex membranes; format: cell membranes, Membrane
T1 sequence (P15823 whole entry): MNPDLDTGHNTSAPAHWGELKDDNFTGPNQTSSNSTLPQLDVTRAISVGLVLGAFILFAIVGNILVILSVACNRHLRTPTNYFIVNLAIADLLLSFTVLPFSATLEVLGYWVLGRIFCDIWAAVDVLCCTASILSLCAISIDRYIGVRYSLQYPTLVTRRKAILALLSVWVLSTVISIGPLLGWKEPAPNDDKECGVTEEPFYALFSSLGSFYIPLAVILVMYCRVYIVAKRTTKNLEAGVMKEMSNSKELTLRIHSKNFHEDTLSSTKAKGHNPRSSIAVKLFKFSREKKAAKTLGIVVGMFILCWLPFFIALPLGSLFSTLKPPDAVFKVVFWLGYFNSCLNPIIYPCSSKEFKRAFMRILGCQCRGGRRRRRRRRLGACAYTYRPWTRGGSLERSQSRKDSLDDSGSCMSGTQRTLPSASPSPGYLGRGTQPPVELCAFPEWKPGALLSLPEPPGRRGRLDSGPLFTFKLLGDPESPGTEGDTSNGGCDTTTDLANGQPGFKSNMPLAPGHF
T1 sequence (P23944 whole entry): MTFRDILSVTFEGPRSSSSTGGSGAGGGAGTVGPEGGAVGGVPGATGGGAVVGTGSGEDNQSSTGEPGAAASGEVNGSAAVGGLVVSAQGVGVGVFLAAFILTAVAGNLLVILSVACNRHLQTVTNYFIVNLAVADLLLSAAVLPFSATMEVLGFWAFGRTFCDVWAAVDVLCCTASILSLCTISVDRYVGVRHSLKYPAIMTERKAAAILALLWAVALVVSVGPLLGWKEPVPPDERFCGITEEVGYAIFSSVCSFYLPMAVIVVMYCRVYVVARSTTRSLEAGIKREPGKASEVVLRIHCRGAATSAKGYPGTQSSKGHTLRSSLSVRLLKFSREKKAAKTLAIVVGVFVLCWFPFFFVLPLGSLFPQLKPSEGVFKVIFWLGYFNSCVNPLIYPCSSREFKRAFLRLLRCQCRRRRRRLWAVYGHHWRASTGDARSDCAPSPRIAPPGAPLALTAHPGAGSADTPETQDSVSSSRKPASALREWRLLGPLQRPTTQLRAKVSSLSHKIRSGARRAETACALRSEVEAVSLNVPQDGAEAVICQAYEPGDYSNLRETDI
T1 sequence (P43140 whole entry): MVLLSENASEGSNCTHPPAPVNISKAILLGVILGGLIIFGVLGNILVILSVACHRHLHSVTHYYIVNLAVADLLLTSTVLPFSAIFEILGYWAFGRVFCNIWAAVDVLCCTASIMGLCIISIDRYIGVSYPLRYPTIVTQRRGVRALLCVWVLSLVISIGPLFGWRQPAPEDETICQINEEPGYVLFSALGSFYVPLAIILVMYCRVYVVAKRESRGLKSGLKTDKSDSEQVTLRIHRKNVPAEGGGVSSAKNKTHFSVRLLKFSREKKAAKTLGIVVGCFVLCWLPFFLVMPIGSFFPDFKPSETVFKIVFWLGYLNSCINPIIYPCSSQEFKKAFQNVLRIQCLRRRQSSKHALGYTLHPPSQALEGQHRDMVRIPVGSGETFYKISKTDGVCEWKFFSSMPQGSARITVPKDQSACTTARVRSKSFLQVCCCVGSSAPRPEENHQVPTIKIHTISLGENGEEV
Summary of the method: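 Rat cerebral cortex membranes (about 250 µg protein) in 50 mM Tris-HCl with 10 mM MgCl2, pH 7.4. Incubated 30 min at 25 °C with 0.2 nM [3H]prazosin and six competitor concentrations. Nonspecific binding with 10 µM phentolamine. Compounds screened at 10^-6 M, curves run if displacement exceeded 55%. Triplicates, 2-4 experiments; Ki by Cheng-Prusoff.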

[2] = molecular target: T2, 5-hydroxytryptamine receptor 1A (Rattus norvegicus, UniProt P19327); experiment: In vitro inhibition of [3H]8-OH-DPAT binding to 5-hydroxytryptamine 1A receptor in rat cerebral cortex membranes; format: cell membranes, Membrane
T2 sequence (P19327 whole entry): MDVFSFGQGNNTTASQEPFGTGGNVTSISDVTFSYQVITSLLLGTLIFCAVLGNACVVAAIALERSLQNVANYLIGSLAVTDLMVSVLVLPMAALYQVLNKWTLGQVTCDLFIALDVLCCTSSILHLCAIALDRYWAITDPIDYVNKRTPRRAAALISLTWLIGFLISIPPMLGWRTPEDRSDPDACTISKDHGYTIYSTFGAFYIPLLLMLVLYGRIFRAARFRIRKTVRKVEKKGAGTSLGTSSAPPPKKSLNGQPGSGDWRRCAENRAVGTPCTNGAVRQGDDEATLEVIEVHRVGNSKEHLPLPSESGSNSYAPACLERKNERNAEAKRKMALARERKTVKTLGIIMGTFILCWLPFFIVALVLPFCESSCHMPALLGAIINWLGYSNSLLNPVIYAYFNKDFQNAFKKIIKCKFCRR
Summary of the method: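 Rat cerebral cortex membranes (about 1 mg protein) incubated 15 min at 37 °C with 0.6 nM [3H]-8-OH-DPAT in 50 mM Tris-HCl, pH 7.4, containing 10 nM clonidine and 30 nM prazosin. Nonspecific binding with 10 µM 5-HT. Compounds screened at 10^-6 M; curves run if displacement exceeded 55%. Filtration, scintillation counting, triplicates, 2-4 experiments; Ki by Cheng-Prusoff.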

[3] = molecular target: Sodium-dependent serotonin transporter (Rattus norvegicus, UniProt P31652); experiment: In vitro inhibition of [3H]paroxetine binding to 5-hydroxytryptamine transporter in rat cerebral cortex membranes; format: cell membranes, Membrane
Sodium-dependent serotonin transporter, sequence (P31652 whole entry): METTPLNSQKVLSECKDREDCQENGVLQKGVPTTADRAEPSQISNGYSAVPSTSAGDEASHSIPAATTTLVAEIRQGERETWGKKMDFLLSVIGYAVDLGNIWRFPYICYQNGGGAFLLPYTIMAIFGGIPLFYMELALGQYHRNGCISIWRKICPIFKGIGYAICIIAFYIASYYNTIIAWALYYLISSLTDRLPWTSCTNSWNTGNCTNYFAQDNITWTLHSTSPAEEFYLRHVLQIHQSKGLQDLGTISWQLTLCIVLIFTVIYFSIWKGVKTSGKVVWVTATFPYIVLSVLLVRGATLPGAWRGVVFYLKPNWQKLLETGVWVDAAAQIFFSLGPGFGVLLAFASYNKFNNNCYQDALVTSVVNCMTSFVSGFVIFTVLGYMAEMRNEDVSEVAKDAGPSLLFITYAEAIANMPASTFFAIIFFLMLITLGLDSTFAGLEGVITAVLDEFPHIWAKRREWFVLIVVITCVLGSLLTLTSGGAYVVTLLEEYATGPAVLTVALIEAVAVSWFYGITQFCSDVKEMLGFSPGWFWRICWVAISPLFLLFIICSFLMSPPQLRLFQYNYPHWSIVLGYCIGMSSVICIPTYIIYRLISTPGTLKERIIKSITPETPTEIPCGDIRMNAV
Summary of the method: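 Rat cortical membranes (about 120 µg protein) incubated 60 min at 25 °C with 0.2 nM [3H]paroxetine. Buffer is Tris-HCl with 20 mM NaCl and 5 mM KCl, pH 7.4. Nonspecific binding with 10 µM fluoxetine. Filtration, scintillation counting, triplicates; Ki by Cheng-Prusoff.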

[4] = molecular target: T3, 5-hydroxytryptamine receptor 1A (Homo sapiens) (UniProt P08908); experiment: (§1) Inhibition of forskolin-induced increase in cAMP in human 5-hydroxytryptamine 1A receptor expressed HeLa cells; format: functional, cell-based
T3 sequence (whole entry): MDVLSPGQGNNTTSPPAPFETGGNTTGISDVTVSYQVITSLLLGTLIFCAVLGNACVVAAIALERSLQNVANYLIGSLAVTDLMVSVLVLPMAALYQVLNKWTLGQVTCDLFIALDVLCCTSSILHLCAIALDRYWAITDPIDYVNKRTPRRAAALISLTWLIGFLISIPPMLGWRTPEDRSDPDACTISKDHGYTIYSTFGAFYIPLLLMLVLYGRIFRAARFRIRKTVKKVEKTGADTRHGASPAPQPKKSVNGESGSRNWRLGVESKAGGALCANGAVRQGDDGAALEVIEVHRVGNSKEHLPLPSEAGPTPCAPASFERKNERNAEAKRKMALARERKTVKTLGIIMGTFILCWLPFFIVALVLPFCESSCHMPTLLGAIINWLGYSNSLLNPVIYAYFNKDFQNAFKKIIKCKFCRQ
Summary of the method: (§2)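 HeLa cells stably expressing human 5-HT1A (HA 6) were plated 48 h ahead. Cells treated 10 min at 37 °C, 5% CO2, with 0.5 mM IBMX, 10 µM forskolin and compound (10-9-10-5 M), then lysed in 65% ethanol. cAMP measured by [3H] radioimmunoassay, expressed as % of forskolin-stimulated adenylate cyclase activity. Duplicate experiments, four wells per concentration; EC50 by curve fit.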

[5] = molecular target: 5-hydroxytryptamine receptor 4 (Rattus norvegicus, UniProt Q62758); experiment: In vitro inhibition of [3H]GR-113808 binding to 5-hydroxytryptamine 4 receptor of rat striatum membranes; format: cell membranes, Membrane
5-hydroxytryptamine receptor 4, sequence (Q62758 whole entry): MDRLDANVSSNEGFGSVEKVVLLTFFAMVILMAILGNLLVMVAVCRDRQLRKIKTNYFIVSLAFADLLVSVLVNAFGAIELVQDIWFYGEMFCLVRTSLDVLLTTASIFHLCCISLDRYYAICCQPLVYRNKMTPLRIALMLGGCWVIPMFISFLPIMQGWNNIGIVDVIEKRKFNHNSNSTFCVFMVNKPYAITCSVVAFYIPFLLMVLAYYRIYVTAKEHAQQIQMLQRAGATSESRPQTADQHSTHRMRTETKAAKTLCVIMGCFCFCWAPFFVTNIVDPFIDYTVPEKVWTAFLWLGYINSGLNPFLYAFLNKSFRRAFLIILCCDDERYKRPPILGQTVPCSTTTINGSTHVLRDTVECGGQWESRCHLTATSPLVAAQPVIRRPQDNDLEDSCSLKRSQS
Summary of the method: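 Membranes from rat striatum were incubated 30 min at 37 °C with 0.1 nM [3H]GR113808 in 50 mM HEPES, pH 7.4. Nonspecific binding with 30 µM 5-HT. Bound radioactivity counted after GF/B filtration, triplicates. Ki from iterative curve fit via Cheng-Prusoff.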

[6] = molecular target: 5-hydroxytryptamine receptor 7 (Rattus norvegicus, UniProt P32305); experiment: In vitro inhibition of [3H]5-CT binding to 5-hydroxytryptamine 7 receptor in rat hypothalamus membranes; format: cell membranes, Membrane
5-hydroxytryptamine receptor 7, sequence (P32305 whole entry): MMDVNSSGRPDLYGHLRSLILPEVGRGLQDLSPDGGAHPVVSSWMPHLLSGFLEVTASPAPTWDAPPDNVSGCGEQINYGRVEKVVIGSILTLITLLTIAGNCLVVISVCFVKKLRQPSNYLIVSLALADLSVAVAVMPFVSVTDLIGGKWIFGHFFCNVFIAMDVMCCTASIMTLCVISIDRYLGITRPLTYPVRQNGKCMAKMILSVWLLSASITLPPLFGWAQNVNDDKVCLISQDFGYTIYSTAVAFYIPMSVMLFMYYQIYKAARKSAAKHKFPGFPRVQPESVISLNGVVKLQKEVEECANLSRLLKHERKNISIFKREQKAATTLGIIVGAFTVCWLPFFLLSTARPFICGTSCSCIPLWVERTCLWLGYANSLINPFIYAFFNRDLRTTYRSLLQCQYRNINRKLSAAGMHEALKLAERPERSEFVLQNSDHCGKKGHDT
Summary of the method: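 Rat hypothalamus membranes were incubated 120 min at 23 °C with 0.5 nM [3H]-5-CT. Nonspecific binding with 10 µM 5-HT. Filtration and scintillation counting, triplicates, 2-4 experiments. Ki from curve fit by Cheng-Prusoff.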

[7] = molecular target: 5-hydroxytryptamine receptor 2A (Rattus norvegicus, UniProt P14842); experiment: In vitro inhibition of [3H]ketanserin binding to 5-hydroxytryptamine 2A receptor in rat cerebral frontal cortex membranes; format: cell membranes, Membrane
5-hydroxytryptamine receptor 2A, sequence (P14842 whole entry): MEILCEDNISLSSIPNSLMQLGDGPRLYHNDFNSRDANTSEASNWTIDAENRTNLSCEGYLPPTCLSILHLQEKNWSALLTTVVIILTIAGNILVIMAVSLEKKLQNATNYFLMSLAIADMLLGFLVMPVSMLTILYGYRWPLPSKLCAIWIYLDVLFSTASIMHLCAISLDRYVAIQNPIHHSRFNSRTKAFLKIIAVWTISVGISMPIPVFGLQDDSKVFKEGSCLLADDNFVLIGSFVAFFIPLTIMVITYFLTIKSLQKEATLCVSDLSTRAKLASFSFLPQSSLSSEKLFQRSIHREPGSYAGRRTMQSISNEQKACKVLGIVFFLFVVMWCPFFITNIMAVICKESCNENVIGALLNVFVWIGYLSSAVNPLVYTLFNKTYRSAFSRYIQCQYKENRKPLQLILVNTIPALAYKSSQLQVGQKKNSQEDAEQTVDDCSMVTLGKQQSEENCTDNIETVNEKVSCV
Summary of the method: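 Rat frontal cortex membranes were incubated 15 min at 37 °C with 0.4 nM [3H]ketanserin. Nonspecific binding with 1 µM cinanserin. Filtration, scintillation counting, triplicates; Ki by Cheng-Prusoff.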

[8] = molecular target: D(2) dopamine receptor (Rattus norvegicus, UniProt P61169); experiment: In vitro inhibition of [3H]-raclopride binding to Dopamine receptor D2 in rat striatum membranes; format: cell membranes, Membrane
D(2) dopamine receptor, sequence (P61169 whole entry): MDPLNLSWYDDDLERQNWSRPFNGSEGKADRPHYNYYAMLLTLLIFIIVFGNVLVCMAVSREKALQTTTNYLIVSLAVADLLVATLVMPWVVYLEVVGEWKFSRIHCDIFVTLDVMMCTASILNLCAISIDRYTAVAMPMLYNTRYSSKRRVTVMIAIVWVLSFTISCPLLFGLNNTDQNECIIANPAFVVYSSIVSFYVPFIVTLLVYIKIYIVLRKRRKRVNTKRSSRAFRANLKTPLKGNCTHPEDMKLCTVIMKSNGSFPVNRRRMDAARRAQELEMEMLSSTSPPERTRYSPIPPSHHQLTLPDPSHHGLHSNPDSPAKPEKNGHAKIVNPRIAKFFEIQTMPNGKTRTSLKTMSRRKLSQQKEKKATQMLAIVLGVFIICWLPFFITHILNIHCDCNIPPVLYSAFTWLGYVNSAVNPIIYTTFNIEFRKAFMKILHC
Summary of the method: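 Male Sprague-Dawley rat striatum membranes (125-150 µg protein) incubated 60 min at 25 °C with 0.8 nM [3H]raclopride and six competitor concentrations. Nonspecific binding with 1 µM (+)-butaclamol. GF/B filtration, scintillation counting, triplicates. Ki by Cheng-Prusoff.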

[9] = molecular target: T4, 5-hydroxytryptamine receptor 1A (Homo sapiens, UniProt P08908); experiment: as §1; format: functional, cell-based; summary of the method: as §2
T4 sequence (P08908 whole entry): T3 sequence (whole entry)

[10] = molecular target: T5, 5-hydroxytryptamine receptor 3A (Rattus norvegicus, UniProt P35563); experiment: In vitro inhibition of [3H]LY-278584 binding to 5-hydroxytryptamine 3 receptor in rat cerebral cortex membranes; format: cell membranes, Membrane
T5 sequence (P35563 whole entry): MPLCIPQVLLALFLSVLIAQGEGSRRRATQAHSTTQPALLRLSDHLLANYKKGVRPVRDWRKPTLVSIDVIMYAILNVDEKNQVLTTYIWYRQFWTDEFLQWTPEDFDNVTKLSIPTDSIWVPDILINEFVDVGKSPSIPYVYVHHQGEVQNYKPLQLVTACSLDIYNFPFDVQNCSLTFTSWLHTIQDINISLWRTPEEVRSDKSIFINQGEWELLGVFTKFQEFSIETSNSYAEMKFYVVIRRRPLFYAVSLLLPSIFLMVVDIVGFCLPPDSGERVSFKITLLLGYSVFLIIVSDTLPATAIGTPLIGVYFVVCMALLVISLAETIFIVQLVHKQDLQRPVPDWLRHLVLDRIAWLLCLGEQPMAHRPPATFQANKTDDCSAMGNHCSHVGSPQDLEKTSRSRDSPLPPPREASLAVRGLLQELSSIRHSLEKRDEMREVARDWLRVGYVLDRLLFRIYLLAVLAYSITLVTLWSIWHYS
Summary of the method: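 Sucrose-prepared rat cerebral cortex membranes were incubated 30 min at 25 °C with 0.7 nM [3H]LY278584. Nonspecific binding with 10 µM 5-HT. Filtration and scintillation counting, triplicates; Ki by Cheng-Prusoff.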

[11] = molecular target: GABA-A receptor; anion channel; experiment: In vitro inhibition of [3H]flunitrazepam binding to Benzodiazepine receptor of rat cerebral cortex membranes; format: cell membranes, Membrane
Summary of the method: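 Rat brain membranes (about 100 µg protein) in 25 mM potassium phosphate, pH 7.4, incubated 90 min at 0-4 °C with 0.25 nM [3H]flunitrazepam. Nonspecific binding with 2 µM diazepam. Filtration, scintillation counting, triplicates; Ki by Cheng-Prusoff.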

| Ki [1] [nM] | Compound | further results |
| --- | --- | --- |
| 8 | O=C1C2CCCN2C(=O)CN1CCCCN1CCN(c2cccc3ccccc23)CC1 (configuration not stated) |  |
| 19.4 | O=C1C2CCCN2C(=O)N1CCCCN1CCN(c2cccc3[nH]cnc23)CC1 (configuration not stated) |  |
| > 1000 | O=C1C2CCCCN2C(=O)N1CN1CCN(c2cccc3ccccc23)CC1 (configuration not stated) |  |
| > 10000 | O=C1C2CCCN2C(=O)N1CN1CCN(c2cccc3[nH]cnc23)CC1 (configuration not stated) |  |
| > 1000 | O=C1[C@@H]2CCCN2C(=O)CN1CN1CCN(c2cccc3ccccc23)CC1 | Ki [3]: 976 nM; Maximal effect [4]: 90.3%; Ki [5]: > 10000 nM; Ki [6]: 101 nM; Ki [7]: 13.5 nM; Ki [8]: 192 nM; EC50 [9]: 150 nM; Ki [10]: 8.9 nM; Ki [11]: > 10000 nM; Ki [2]: 4.1 nM |
| > 1000 | C[C@H]1CN(c2cccc3ccccc23)CCN1CN1CC(=O)N2CCC[C@H]2C1=O |  |
| 34.4 | C[C@H]1CN(c2cccc3ccccc23)CCN1CCCCN1CC(=O)N2CCC[C@H]2C1=O |  |
| > 1000 | O=C1C2CCCCN2C(=O)N1CN1CCN(c2cccc3c2OCCO3)CC1 (configuration not stated) |  |
| > 1000 | O=C1C2CCCN2C(=O)N1CN1CCN(c2cccc3ccccc23)CC1 (configuration not stated) |  |
| > 1000 | CCS(=O)(=O)Nc1cccc(N2CCN(CCCCN3C(=O)C4CCCN4C3=O)CC2)c1 (configuration not stated) |  |
| > 1000 | C[C@@H]1CN(c2cccc3ccccc23)CCN1CN1CC(=O)N2CCC[C@H]2C1=O |  |
| 20.1 | C[C@@H]1CN(c2cccc3ccccc23)CCN1CCCCN1CC(=O)N2CCC[C@@H]2C1=O |  |
| > 1000 | O=C1[C@H]2CCCN2C(=O)CN1CN1CCN(c2cccc3ccccc23)CC1 | Ki [2]: 4.6 nM |
| > 1000 | C[C@@H]1CN(c2cccc3ccccc23)CCN1CN1CC(=O)N2CCC[C@@H]2C1=O |  |
| > 1000 | C[C@H]1CN(c2cccc3ccccc23)CCN1CN1CC(=O)N2CCC[C@@H]2C1=O |  |
| > 1000 | O=C1C2CCCN2C(=O)CN1CN1CCN(c2cccc3ccccc23)CC1 (configuration not stated) | Ki [2]: 6.7 nM |

| Compound | Ki [1] [nM] | further results |
| --- | --- | --- |
| O=C1[C@@H]2CCCN2C(=O)CN1CN1CCN(c2cccc3c2CC=COO3)CC1 | > 1000 | Ki [2]: 12.3 nM |
| O=C1C2CCCN2C(=O)CN1CN1CCN(c2cccc3c2CC=COO3)CC1 (configuration not stated) | > 1000 | Ki [2]: 11.6 nM |
